Reference: ChEMBL document CHEMBL1133553, “Synthesis and transporter binding properties of bridged piperazine analogues of 1-[2-[bis(4-fluorophenyl)methoxy]ethyl]-4-(3-phenylpropyl)piperazine (GBR 12909)” (J Med Chem, 2000)

Tests used:
[1] = biological target: T1, Sodium-dependent serotonin transporter (Rattus norvegicus, UniProt P31652); test: Inhibition of [3H]5-HT reuptake in whole rat brain (minus cerebellum) homogenate.; type: functional, tissue-based
[2] = biological target: T2, Monoamine transporters; serotonin & dopamine (Rattus norvegicus) (UniProt P31652+P23977); test: Ratio of binding affinity of 5-HT to that of DA; type: protein assay
[3] = biological target: T2, Monoamine transporters; serotonin & dopamine (Rattus norvegicus); test: Ratio of reuptake of 5-HT to that of DA; type: functional
[4] = biological target: T3, Sodium-dependent dopamine transporter (Rattus norvegicus, UniProt P23977); test: Binding affinity for rat Dopamine transporter.
Procedure, shortened: (§1)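 Drugs and blockers prepared in 55.2 mM sodium phosphate buffer, pH 7.4, with 1 mg/mL BSA. Radioligand prepared in the same buffer with chymostatin, leupeptin, EDTA and EGTA. Triplicate incubations ran 18-24 h at 4 °C (equilibrium) in 1 mL, then were filtered over GF/B filters presoaked in 2% polyethylenimine.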

[5] = biological target: T1, Sodium-dependent serotonin transporter; test: Binding affinity for rat 5-hydroxytryptamine transporter.; procedure, shortened: as §1
[6] = biological target: T3, Sodium-dependent dopamine transporter; test: Inhibition of [3H]DA reuptake in rat caudate homogenate.; type: functional, tissue-based

T1 sequence (P31652 whole entry): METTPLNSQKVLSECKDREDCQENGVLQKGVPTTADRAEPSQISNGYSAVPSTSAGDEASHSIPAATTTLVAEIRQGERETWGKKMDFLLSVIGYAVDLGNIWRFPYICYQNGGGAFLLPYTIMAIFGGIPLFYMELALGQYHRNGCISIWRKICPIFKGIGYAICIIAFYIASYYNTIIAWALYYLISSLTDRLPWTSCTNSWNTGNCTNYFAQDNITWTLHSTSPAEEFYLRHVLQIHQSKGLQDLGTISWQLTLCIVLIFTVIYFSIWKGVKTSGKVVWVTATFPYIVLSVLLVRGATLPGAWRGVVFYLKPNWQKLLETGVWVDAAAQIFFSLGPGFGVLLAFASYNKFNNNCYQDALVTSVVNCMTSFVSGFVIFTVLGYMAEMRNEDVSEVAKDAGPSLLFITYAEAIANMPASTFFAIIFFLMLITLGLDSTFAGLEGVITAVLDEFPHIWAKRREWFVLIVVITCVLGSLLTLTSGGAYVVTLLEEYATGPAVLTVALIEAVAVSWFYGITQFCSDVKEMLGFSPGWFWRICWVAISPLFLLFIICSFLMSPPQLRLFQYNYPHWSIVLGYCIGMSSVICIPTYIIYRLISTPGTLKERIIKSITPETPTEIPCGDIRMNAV
T3 sequence (P23977 whole entry): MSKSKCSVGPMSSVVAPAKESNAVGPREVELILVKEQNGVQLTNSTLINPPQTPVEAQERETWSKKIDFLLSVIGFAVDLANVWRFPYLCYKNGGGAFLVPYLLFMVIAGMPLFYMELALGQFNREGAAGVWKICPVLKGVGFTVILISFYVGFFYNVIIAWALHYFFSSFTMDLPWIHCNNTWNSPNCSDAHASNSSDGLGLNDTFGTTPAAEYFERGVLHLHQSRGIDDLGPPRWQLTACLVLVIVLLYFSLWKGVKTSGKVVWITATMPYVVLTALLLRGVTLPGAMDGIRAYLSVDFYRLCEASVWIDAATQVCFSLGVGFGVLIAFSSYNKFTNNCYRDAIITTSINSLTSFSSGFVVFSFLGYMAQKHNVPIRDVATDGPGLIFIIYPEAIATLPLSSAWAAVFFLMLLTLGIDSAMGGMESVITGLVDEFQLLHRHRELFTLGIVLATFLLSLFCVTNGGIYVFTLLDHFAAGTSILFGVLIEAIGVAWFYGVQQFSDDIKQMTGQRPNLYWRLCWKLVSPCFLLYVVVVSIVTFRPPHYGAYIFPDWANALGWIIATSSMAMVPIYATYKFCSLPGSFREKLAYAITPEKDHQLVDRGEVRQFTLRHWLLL
T2 sequence (P23977 whole entry, looked up): as the sequence (P23977 whole entry) above
T2 sequence (P31652 whole entry, looked up): as the sequence (P31652 whole entry) above

Structure (SMILES) | IC50 [1] [nM] | Ratio [2] | Ratio [3] | IC50 [4] [nM] | IC50 [5] [nM] | IC50 [6] [nM]
CN1CC2CC1CN2CCOC(c1ccccc1)c1ccccc1 (stereo not given) | 28000 | 29 | 33 | 1170 | 33000 | 830
c1ccc(C(OCCN2CCC3CCC(C2)N3)c2ccccc2)cc1 (stereo not given) | 3960 | 14 | 15 | 431 | 6060 | 260
CN1C2CCC1CN(CCOC(c1ccccc1)c1ccccc1)CC2 (stereo not given) | 6150 | 56 | 6.6 | 307 | 17000 | 928
Fc1ccc(C(OCCN2CC3CCC(C2)N3CCCc2ccccc2)c2ccc(F)cc2)cc1 | 506 |  |  | 8.2 | 77 | 219
CN1C2CCC1CN(CCOC(c1ccc(F)cc1)c1ccc(F)cc1)CC2 (stereo not given) | 1670 | 21 | 47 | 89 | 1900 | 36
Fc1ccc(C(OCCN2CC3CCC(C2)N3Cc2cc3ccccc3[nH]2)c2ccc(F)cc2)cc1 | 645 | 74 | 16 | 1.4 | 104 | 40
Fc1ccc(C(OCCN2CCC3CCC(C2)N3CCCc2ccccc2)c2ccc(F)cc2)cc1 (stereo not given) | 2080 | 6.5 | 44 | 130 | 843 | 47
Fc1ccc(C(OCCN2CC3CCC(C2)N3C/C=C/c2cccs2)c2ccc(F)cc2)cc1 | 268 | 12 | 10 | 4 | 46 | 28
Fc1ccc(C(OCCN2CC3CCC(C2)N3C/C=C/c2cccnc2)c2ccc(F)cc2)cc1 | 968 | 33 | 40 | 12 | 395 | 24
c1ccc(CCCN2C3CCC2CN(CCOC(c2ccccc2)c2ccccc2)C3)cc1 | 1390 | 42 | 58 | 18 | 740 | 24
Fc1ccc(C(OCCN2CC3CC2CN3CCCc2ccccc2)c2ccc(F)cc2)cc1 (stereo not given) | 173 | 1.6 | 1.5 | 127 | 203 | 113
CN1CC2CC1CN2CCOC(c1ccc(F)cc1)c1ccc(F)cc1 (stereo not given) | 2150 | 14 | 17 | 121 | 1700 | 125
c1ccc(CCCN2CC3CC2CN3CCOC(c2ccccc2)c2ccccc2)cc1 (stereo not given) | 912 | 3 | 5 | 223 | 720 | 198
c1ccc(CCCN2C3CCC2CN(CCOC(c2ccccc2)c2ccccc2)CC3)cc1 (stereo not given) | 2300 | 41 | 26 | 32 | 1320 | 87
CN1C2CCC1CN(CCOC(c1ccc(F)cc1)c1ccc(F)cc1)C2 | 898 | 88 | 93 | 8 | 705 | 9.6
CN1C2CCC1CN(CCOC(c1ccccc1)c1ccccc1)C2 | 13700 | 58 | 12 | 111 | 6400 | 1140
Fc1ccc(C(OCCN2CC3CCC(C2)N3C/C=C/c2ccco2)c2ccc(F)cc2)cc1 | 299 | 27 | 13 | 5.5 | 146 | 24
